# In ChEMBL document CHEMBL3112517, “Identification of dihydrostilbenes in Pholidota chinensis as a new scaffold for GABAA receptor modulators” (Bioorg Med Chem, 2014):
# How the values were obtained:
# [1] = Modulation of GABAA alpha5beta2gamma2S receptor (unknown origin) expressed in Xenopus laevis oocytes assessed as potentiation of EC3 to 10 GABA-induced chloride ion current at holding potential -70 mV by two-microelectrode voltage clamp assay; assay type: cell-based; conditions: Homo sapiens
# [2] = molecular target: T1, GABA A receptor alpha-2/beta-2/gamma-2 (Homo sapiens, UniProt P18507+P47869+P47870); assay: Modulation of GABAA alpha2beta2gamma2S receptor (unknown origin) expressed in Xenopus laevis oocytes assessed as potentiation of EC3 to 10 GABA-induced chloride ion current at holding potential -70 mV by two-microelectrode voltage clamp assay; assay type: cell-based
# T1 sequence (P47870 whole entry): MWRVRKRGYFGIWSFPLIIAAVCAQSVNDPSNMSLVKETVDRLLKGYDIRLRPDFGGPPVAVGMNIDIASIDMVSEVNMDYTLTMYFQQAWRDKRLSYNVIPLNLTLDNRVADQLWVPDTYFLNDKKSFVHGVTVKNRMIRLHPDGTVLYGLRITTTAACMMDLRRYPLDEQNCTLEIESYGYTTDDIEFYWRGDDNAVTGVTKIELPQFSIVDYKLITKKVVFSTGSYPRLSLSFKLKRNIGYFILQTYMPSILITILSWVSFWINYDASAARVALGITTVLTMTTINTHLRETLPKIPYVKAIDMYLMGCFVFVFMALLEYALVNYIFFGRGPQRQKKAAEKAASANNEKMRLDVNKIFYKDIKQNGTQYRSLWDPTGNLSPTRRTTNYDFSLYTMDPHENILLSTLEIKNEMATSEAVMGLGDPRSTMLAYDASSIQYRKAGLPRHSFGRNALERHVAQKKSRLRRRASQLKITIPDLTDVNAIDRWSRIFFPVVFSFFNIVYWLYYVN
# T1 sequence (P18507 whole entry): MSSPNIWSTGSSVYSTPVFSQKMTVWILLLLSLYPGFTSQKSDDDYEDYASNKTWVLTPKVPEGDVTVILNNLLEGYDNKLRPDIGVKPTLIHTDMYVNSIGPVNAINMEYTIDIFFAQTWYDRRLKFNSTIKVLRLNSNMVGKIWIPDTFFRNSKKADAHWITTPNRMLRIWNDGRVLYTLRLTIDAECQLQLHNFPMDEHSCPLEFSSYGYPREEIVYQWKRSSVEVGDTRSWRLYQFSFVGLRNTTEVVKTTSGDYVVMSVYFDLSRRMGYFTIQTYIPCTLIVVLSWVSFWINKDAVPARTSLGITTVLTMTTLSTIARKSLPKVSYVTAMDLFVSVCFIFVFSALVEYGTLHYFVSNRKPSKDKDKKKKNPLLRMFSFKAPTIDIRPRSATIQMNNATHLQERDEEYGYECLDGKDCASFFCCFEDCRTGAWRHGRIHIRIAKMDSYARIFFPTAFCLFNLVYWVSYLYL
# T1 sequence (P47869 whole entry): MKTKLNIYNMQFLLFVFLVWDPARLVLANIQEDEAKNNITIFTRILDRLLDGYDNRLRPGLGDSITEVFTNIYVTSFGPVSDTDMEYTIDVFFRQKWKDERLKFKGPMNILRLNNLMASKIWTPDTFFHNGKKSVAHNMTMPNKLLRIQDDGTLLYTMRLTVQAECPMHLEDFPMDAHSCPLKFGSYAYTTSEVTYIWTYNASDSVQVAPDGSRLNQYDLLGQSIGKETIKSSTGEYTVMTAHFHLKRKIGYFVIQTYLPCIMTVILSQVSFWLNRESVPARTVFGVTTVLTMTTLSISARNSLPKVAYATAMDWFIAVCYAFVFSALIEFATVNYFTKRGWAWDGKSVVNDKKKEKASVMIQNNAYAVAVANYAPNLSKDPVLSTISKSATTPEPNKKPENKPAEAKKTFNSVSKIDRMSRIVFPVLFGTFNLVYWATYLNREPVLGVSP
# [3] = Modulation of GABAA alpha4beta2gamma2S receptor (unknown origin) expressed in Xenopus laevis oocytes assessed as potentiation of EC3 to 10 GABA-induced chloride ion current at holding potential -70 mV by two-microelectrode voltage clamp assay; assay type: cell-based; conditions: Homo sapiens
# [4] = (§1) Potency index, ratio of compound activity for modulation of rat GABAA alpha1beta2gamma2S receptor assessed as EC3 to 10 GABA-induced chloride ion current to midazolam activity for modulation of GABAA alpha1beta2gamma2S receptor (unknown origin) assessed as potentiation of EC5 to 10 GABA-induced chloride ion current
# [5] = as §1, with “triazolam” for “midazolam”
# [6] = molecular target: T2, GABA A receptor alpha-3/beta-2/gamma-2 (Homo sapiens, UniProt P18507+P34903+P47870); assay: Modulation of GABAA alpha3beta2gamma2S receptor (unknown origin) expressed in Xenopus laevis oocytes assessed as potentiation of EC3 to 10 GABA-induced chloride ion current at holding potential -70 mV by two-microelectrode voltage clamp assay; assay type: cell-based
# T2 sequence (P47870 whole entry): T1 sequence (P47870 whole entry)
# T2 sequence (P18507 whole entry): T1 sequence (P18507 whole entry)
# T2 sequence (P34903 whole entry): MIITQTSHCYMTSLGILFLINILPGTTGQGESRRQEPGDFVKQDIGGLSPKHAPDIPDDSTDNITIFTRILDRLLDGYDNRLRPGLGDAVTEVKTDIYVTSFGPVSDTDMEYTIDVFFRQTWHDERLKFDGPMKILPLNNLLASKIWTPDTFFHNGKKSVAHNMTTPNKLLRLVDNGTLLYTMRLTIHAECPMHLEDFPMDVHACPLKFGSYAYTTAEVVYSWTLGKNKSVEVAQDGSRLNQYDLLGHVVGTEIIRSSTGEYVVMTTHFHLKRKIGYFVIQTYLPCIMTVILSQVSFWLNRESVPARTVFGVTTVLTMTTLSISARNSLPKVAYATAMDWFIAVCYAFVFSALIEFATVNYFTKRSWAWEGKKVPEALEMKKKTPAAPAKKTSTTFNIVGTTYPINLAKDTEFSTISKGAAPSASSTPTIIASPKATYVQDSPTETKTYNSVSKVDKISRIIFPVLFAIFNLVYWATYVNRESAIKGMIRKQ
# [7] = Modulation of GABAA alpha1beta1gamma2S receptor (unknown origin) expressed in Xenopus laevis oocytes assessed as potentiation of EC3 to 10 GABA-induced chloride ion current at holding potential -70 mV by two-microelectrode voltage clamp assay; assay type: cell-based; conditions: Homo sapiens
# Rattus norvegicus = organism: Rattus norvegicus; assay: Allosteric modulation of rat GABAA alpha1beta2gamma2S receptor expressed in Xenopus laevis oocytes assessed as potentiation of EC3 to 10 GABA-induced chloride ion current at holding potential -70 mV at 1 to 300 uM by two-microelectrode voltage clamp assay relative to GABA-treated control; assay type: cell-based
# How it was run: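 Stage V–VI Xenopus laevis oocytes were injected with 50 nL of rat α1, β2 and γ2S cRNA mixed 1:1:10 (about 300–3000 pg/nL per subunit), stored at 18 °C in ND96, and recorded on days 1–5. Two-electrode clamp was at −70 mV in pH 7.4 HEPES bath. Compound was applied by fast perfusion with GABA EC3–10, in 1% DMSO final. Enhancement = I(GABA+Comp)/IGABA − 1.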
compound,measurement,setting,value
COc1cc(O)cc(CCc2cccc(O)c2)c1 [BATATASIN III],EC50,[1],46.7 µM
same,EC50,[2],80.8 µM
same,EC50,[3],26.2 µM
same,Ratio,[4],4
same,Ratio,[5],4
same,EC50,[6],67.3 µM
same,EC50,[7],66.7 µM
same,Imax,Rattus norvegicus,1510%
